Rows were chosen to be rich in hits. Some 1.8% of all compounds tested hit in one or more screens of this group.
HTRA1 inh: HTRA1 (human) protease inhibition; Q92743; recombinant HTRA1, FP-rhodamine activity-based probe, fluorescence polarization; inhibition, % at 5.96 µM; 340,000 tested, 0.5% active; AID 504803; in the data active = inhibition above about 36%;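 note: 0% = enzyme with DMSO and 100% = wells lacking enzyme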
ABHD4 inh: inhibits mouse alpha/beta hydrolase domain 4; Q8VD66; purified mABHD4, FP-Rh probe fluorescence polarization; inhibition, % at 8.92 µM; 370,000 tested, 0.54% active;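 active = inhibition exceeding the mean over every tested compound plus 3 SD, cut at about 30% in these data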;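 note: 0% = plate median of compound wells and 100% = S159A mutant with DMSO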
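Assay system: Wild-type mouse ABHD4 protein | Medium: HEPES pH 7.0 buffer, 150 mM NaCl, 0.01% Pluronic F-127 | Incubation: Enzyme–compound pre-incubation 45 min, then probe 60 min, both 25 °C | Technique: Fluorescence polarization with parallel and perpendicular emission, 525/598 nm | Evaluation: % inhibition of FP-Rh probe binding versus controls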
SIAE primary: human SIAE inhibition, primary screen | 370,000 tested, 0.69% active | SIAE FP-Rh probe binding, fluorescence polarization | inhibition, % at 9.66 µM;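 active = inhibition above a cutoff: mean of compounds within the control limits plus 3 SD of those, cut at about 17% in these data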;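 note: 0% = plate median of compound wells and 100% = probe without SIAE protein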
Target sequence (Q9HAT2 whole entry, looked up): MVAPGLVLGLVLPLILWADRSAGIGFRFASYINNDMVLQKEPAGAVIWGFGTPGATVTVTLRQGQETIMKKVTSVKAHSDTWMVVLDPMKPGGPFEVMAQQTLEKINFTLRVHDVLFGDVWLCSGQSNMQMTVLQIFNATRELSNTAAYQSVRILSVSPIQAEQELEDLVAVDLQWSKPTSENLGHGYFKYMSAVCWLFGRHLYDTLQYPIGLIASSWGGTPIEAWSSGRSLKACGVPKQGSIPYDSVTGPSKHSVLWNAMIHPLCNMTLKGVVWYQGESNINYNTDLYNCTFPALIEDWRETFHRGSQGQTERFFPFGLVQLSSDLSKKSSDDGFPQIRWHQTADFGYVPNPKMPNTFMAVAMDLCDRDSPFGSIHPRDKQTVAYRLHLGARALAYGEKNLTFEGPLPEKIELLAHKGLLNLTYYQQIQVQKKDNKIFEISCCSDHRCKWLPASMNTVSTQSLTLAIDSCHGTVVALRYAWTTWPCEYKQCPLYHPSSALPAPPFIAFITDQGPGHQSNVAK
DDE Tn7 FP inh: DD(E)-Tn7 binding inhibition, primary FP screen; P02675; FP displacement of FITC-Tn7 peptide from fibrin DD(E); 0% = median of compound wells per plate; inhibition, % at 8.3 µM; 370,000 tested, 0.13% active;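 active = inhibition above the mean of compounds falling within the control limits plus 3 SD of them, cut at about 14% in these data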;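 note: 0% = plate median of compound wells and 100% = 10 µM Aha-Tn7 peptide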
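Assay system: Human clot-derived fibrin DD(E) complex | Buffer or medium: Tris/NaCl/CaCl2 buffer, pH 7.8 | Repeats: One replicate per compound | Benchmarks: Aha-Tn7 high control | Measure: % inhibition scaled between sample-field median and high-control FP | Schedule: 10 min plus 3 h, room temperature | Signal: Fluorescence polarization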
TCR-CD3 inh: human TCR-CD3 binding inhibition | TAMRA-labeled TCR probe fluorescence, biochemical | 360,000 tested, 0.37% active | inhibition, % at 9.4 µM; in the data active = inhibition above about 19%;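 note: recombinant mutant TCR 2C K166C tagged with TAMRA read by polarization; 0% = receptor in buffer alone and 100% = receptor with positive control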
DDE Tn6 FP inh: inhibitors of Tn6 peptide binding to human fibrin DD(E) | Fibrin DD(E) TRITC-Tn6 fluorescence polarization displacement | AID 720509 | inhibition, % at 8.3 µM | 370,000 tested, 0.21% active | P02675;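 active = inhibition above a per-campaign cutoff: mean of compounds within control limits plus 3 SD, cut at about 15% in these data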;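 note: 0% = median of all compound wells on the plate and 100% = blocking peptide control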
The depositor's hits bear a star; x = no result given; + = active, no number.

SMILES	HTRA1 inh	ABHD4 inh	SIAE primary	DDE Tn7 FP inh	TCR-CD3 inh	DDE Tn6 FP inh
O=C(N/N=C/c1ccco1)c1cccc(N2Cc3ccccc3C2)c1	10.4	-0.9	-1.9	5.8	24.5*	-7.4
CN(C)c1ccc(/C=C/c2ccc3c4ccccc4ccc3[n+]2-c2ccccc2)cc1	-102.5	-171.7	-115.4	8.8	-80.7	+
Cc1ncc(CO)c(/C=N/NC(=S)Nc2cccc(Cl)c2)c1O	42.8*	x	x	x	x	x
CN1CCN(C(=O)Cn2c(=O)oc3cc(S(=O)(=O)NCc4ccccc4)ccc32)CC1	2.3	-1.1	25.2*	-2.1	5.4	3.6
CN1CCN(c2ccc(-c3cc(NC=O)c4ncc(-c5ccc(F)c(Cl)c5)n4c3)cc2)CC1	x	7.9	18.2*	2.7	-10.3	-0.7
CN(CCOC(=O)c1cc2ccccc2o1)C1CN(Cc2cn(Cc3cccc(F)c3)nn2)S(=O)(=O)C1 (stereo not drawn)	x	-1.7	4.9	1.6	x	2.6
COc1cccc(N2C(=O)CC(Nc3ccc(N4CCOCC4)cc3)C2=O)c1 (stereo not drawn)	51.2*	x	x	x	x	x
O=C(N/N=C/c1cc(Br)ccc1O)C(=O)Nc1ccccc1OC(F)(F)C(F)F	45.9*	13.8	3.2	9.8	9.9	4.6
CCS(=O)(=O)c1ccc(N=Nc2ccc(O)c3ncccc23)c(OC)c1	47.4*	21.9	4.3	-2.7	-2.5	-7.7
S=C(NCCNC(=S)Nc1ccccc1)Nc1ccccc1	2.4	-2.9	7.4	3.0	-4.7	0.1
CCn1c2ccccc2c2cc(C=NNC(=O)CSc3nc4ccccc4c(=O)n3-c3ccccc3)ccc21	x	-1.7	-7.5	-9.8	x	-6.1
CCC(C)NC(=O)CNc1nnnn1-c1ccccc1 (stereo not drawn)	x	1.1	2.7	-4.1	x	0.2
CCCC1C2CN(C(C)C)CC=C2C(C#N)=C(N)C1(C#N)C#N (stereo not drawn)	10.9	12.7	23.6*	10.6	11.0	1.3
Cc1cc(C)c(S(=O)(=O)/N=C2/C=C(Sc3ncn[nH]3)C(=O)c3ccccc32)cc1C	22.1	42.8*	19.9*	1.9	5.8	-0.5
CC(C)c1ccc(-c2nc(N3CCCCC3)[nH]c(=O)c2C#N)cc1	-4.5	10.4	3.2	2.6	8.3	-3.3
Cc1cc(NS(=O)(=O)c2ccc(Nc3nc(-c4ccc(O)cc4)cs3)cc2)no1	-1.1	41.8*	-2.5	1.1	12.0	-6.9
CN(c1ccccc1)S(=O)(=O)c1ccc(NC(=O)c2ccc(-c3ccccc3)cc2)cc1	-51.3	-14.5	4.1	-9.2	63.0*	-1.7
COc1ccc(NS(=O)(=O)c2cccs2)cc1S(=O)(=O)N1CCOCC1	1.0	-2.0	-2.5	0.3	13.8	5.2
O=C(O)c1ccc(S(=O)(=O)/N=C2\C=C(Nc3ccccc3F)C(=O)c3ccccc32)cc1	27.2	57.5*	8.1	-5.2	-0.2	-2.5
Cc1ccc(/C=C2\SC(=S)N(CCC(=O)NNC(=O)c3ccc(O)cc3)C2=O)cc1	-116.2	-44.3	-212.9	3.1	-0.1	4.7
COC(=O)C1=C(C)N(Cc2cccc(C(F)(F)F)c2)C(=NCc2cc(OC)c(OC)c(OC)c2)NC1c1cccc(F)c1 (stereo not drawn)	x	15.5	-1.9	1.0	2.2	2.1
COC1=C[C@H](C(=O)NCc2ccccn2)[C@H](C)[C@@H](c2ccccc2)CC1=O	x	3.3	-6.5	5.7	x	7.2
COc1ccccc1NC(=O)CSc1sc2c(O)cc(=O)[nH]c2c1C#N	-25.6	-9.6	-26.5	-3.0	13.2	-3.7
COc1ccc(OC)c(/C=C/c2ccc3cccc(O)c3n2)c1	-2.1	-0.7	4.4	3.4	-4.1	1.9
Cc1ccc(O)c(NC(=O)CSc2ccc(Cl)cc2)c1	-28.8	-15.0	4.0	7.1	1.3	1.9
SMILES	HTRA1 inh	ABHD4 inh	SIAE primary	DDE Tn7 FP inh	TCR-CD3 inh	DDE Tn6 FP inh
Cc1cccc(OCC(C)CN2CCC(C(O)(c3ccccc3)c3ccccc3)CC2)c1 (stereo not drawn)	x	1.2	7.5	-2.9	x	-0.5
Cc1ccc(C(=O)OCC(=O)Nc2ccccc2N2CCOCC2)cc1	-6.9	0.6	18.0*	4.4	-1.6	2.1
CN1CC=C2C(C#N)=C(N)C(C#N)(C#N)C(CCc3ccccc3)C2C1 (stereo not drawn)	13.9	x	x	x	x	x
CCOc1c(Br)cc(CNc2ccc3c(c2)OCCO3)cc1OC	8.0	2.4	29.0*	7.8	0.7	-2.5
COc1cc([N+](=O)[O-])ccc1NC(=O)CCCOc1ccccc1	-8.5	1.7	-2.1	1.2	1.5	-2.5
CC1Oc2cc3oc4c(O)c(O)ccc4c(=O)c3c(O)c2C1(C)C (stereo not drawn)	71.8*	x	x	x	x	x
Cc1cccc(C)c1NC(=O)C1CCCN1S(=O)(=O)c1cccc2cccnc12 (stereo not drawn)	x	4.0	-2.0	7.9	x	-14.4
CCOC(=O)N1CCN(C(=O)CCS(=O)(=O)c2ccc(Br)s2)CC1	8.9	6.1	17.1*	-3.4	-0.3	4.4
COc1cc(/C=N/NC(=O)c2ccc3nc[nH]c3c2)cc(OC)c1OC(C)=O	-5.2	8.7	-0.3	3.2	2.9	-1.2
Cc1ccc(NS(=O)(=O)c2ccc(NC(=O)CSc3ccc(Cl)cc3)cc2)c(C)c1	-30.9	-26.6	-2.3	-2.4	23.3*	-1.7
O=C1c2cc(Br)ccc2N(Cc2ccc(Br)cc2)S(=O)(=O)C1c1cc(Cl)c(Cl)cc1[N+](=O)[O-] (stereo not drawn)	52.6*	x	x	x	x	x
COCc1cc(N2CCN(C(=O)OC(C)(C)C)C[C@H]2C)ccc1Br	x	-10.0	0.6	-6.4	8.0	-12.2
CC(C)C[C@H]1COc2cccc(F)c2S(=O)(=O)N1Cc1cn(CCC2OCCO2)nn1	x	6.1	6.4	5.8	x	3.8
CC(C)[C@@H](CO)N1Cc2nnn(Cc3ccccc3)c2-c2ccccc2S1(=O)=O	x	4.6	-10.4	4.7	x	0.2
Cc1ncc(CO)c(/C=N/NC(=S)Nc2ccc(Cl)c(Cl)c2)c1O	16.4	-14.4	19.0*	-6.2	12.9	-10.1
O=c1/c(=C/c2ccc(O)c([N+](=O)[O-])c2)sc2nc3ccccc3n12	x	5.5	-17.9	-1.2	2.4	-7.2
CCCc1c(C)[nH]c2ccc(C(=O)O)cc2c1=S	-47.5	-18.1	-7.7	-3.5	26.8*	5.4
CC(C)c1ccc(S(=O)(=O)/N=C2\C=C(NS(=O)(=O)c3ccccc3)C(=O)c3ccccc32)cc1	8.6	50.8*	7.6	-7.3	-3.9	-6.7
CCc1ccccc1NC(=O)NCc1ccccn1	2.6	0.0	-8.0	2.5	-0.6	-0.8
CCc1nc(C)ccc1OCC(=O)NCCCN(C)C	9.0	16.6	19.8*	-10.4	7.6	0.9

Source: PubChem BioAssay
